Screening results: PubChem BioAssay, several laboratories
An excerpt weighted towards active compounds, which were near 2% of everything screened.
FLuc stim CS: FLuc activators, initial screening, artefact control for FLuc-dependent activation tests, biochemical, ATPlite luminescence; 200,000 tested, under 10 active; activation factor at 10 µM; Luciferin 4-monooxygenase (Photinus pyralis), P08659; ATPlite luciferase biochemical, 10 min; 0 = ATP-free wells, 1 = DMSO control;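 active means luciferase activation factor, scaled between plate controls, of at least 2 with compound at 10 µM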
Target sequence (P08659 whole entry, looked up): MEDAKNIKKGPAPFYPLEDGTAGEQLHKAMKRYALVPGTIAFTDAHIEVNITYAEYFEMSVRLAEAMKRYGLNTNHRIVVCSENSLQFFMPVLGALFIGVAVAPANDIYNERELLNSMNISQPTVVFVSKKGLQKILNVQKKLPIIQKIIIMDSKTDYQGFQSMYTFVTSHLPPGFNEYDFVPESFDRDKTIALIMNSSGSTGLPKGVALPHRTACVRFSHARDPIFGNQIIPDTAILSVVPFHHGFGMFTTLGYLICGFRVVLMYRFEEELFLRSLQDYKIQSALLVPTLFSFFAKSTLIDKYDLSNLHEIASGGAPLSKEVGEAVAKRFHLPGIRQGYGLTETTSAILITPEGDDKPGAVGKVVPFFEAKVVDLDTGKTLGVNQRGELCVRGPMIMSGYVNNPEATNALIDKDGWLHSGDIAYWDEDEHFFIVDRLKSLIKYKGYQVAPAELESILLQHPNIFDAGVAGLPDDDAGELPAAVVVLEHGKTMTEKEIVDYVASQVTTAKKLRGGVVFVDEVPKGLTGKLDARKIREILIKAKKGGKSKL
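System: cell-free luciferase reagent; medium: PBS as buffer for the ATP substrate; doses: test compounds dosed from 2 mM stocks in 100% DMSO; incubation: 10 min, room temperature; measured by: luminescence from luciferase reaction; read-out: luciferase activation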
FLuc inhib CS: firefly luciferase enzyme inhibitors, primary screen, artefact control for luciferase-based inhibitor screens, biochemical, luminescence, ATPLite. inhibition, % at 10 µM. Luciferin 4-monooxygenase (Photinus pyralis), P08659. 200,000 compounds, 1.5% hits. AID 1006, 2008. 10 min;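 active means inhibition above about 50% when tested at 10 µM, limit read from the data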
C8 TRAIL sens: viability loss with TRAIL in NB7+C8 cells, primary screen, TRAIL sensitizer project, cell-based, ATPlite luminescence | 360,000 compounds, 1% hits | AID 624354, 2012 | inhibition (viability loss, TRAIL sensitization), % at 10 µM;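 active means compounds causing at least 50% loss of cell viability in the single-dose screen, relative to plate controls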
HSP90 inh: HSP90 inhibitors, primary screen, cell lysate, luminescence. Heat shock protein HSP 90 (rabbit reticulocyte lysate; luciferase refolding). Rabbit reticulocyte lysate, luciferase refolding luminescence, 3 h. inhibition, % at 5.6 µM. 290,000 compounds, 0.91% hits. AID 1789, 2009;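 active means inhibition above the screen-wide mean plus 3 SD, computed separately per campaign, cut at about 16% in these data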;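 further: 0% = DMSO wells and 100% = 60 µM geldanamycin wells; inhibitors lower the luminescence because luciferase stays unfolded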
PPC-1+TRAIL kill: compounds killing PPC-1 cancer cells with TRAIL present, primary screen, TRAIL potentiator project, ATPLite luminescence, uHTS | PPC-1 cells + TRAIL, ATPLite viability luminescence | cell killing (% activity), % at 4 µM or 5 µM | 220,000 compounds, 0.41% hits | AID 1443, 2008;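 active means cell killing above 50% in the first pass at 4 µM, then a duplicate retest at 5 µM averaging 50% or more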;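 further: plate controls were cells with TRAIL plus DMSO for no effect and medium-only wells lacking cells for full effect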
HSP90 inh confirm: HSP90 inhibitors, confirmation, cell lysate, luminescence; shares compounds with HSP90 inh; rabbit reticulocyte lysate, luciferase refolding luminescence, 3 h; inhibition, % at 5.9 µM; 2,300 compounds, 64% hits; in the data active means inhibition above about 18%;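 further: 0% = vehicle wells and 100% = reference inhibitor wells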
luciferase ctr: firefly luciferase inhibitors, HSP90 counter-screen, confirmation, artefact control for HSP90 inhibitor project, biochemical, luminescence, triplicate; shares compounds with HSP90 inh; purified native firefly luciferase; inhibition, % at 5.9 µM; 2,300 compounds, 48% hits; AID 1847, 2009;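 active means inhibition above the mean inhibition of all tested sample wells plus 3 SD, cut at about 10% in these data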;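 further: 0% = DMSO with luciferase and 100% = wells lacking luciferase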
The depositor's hits bear a star; / = not tested or not shown.

SMILES | FLuc stim CS | FLuc inhib CS | C8 TRAIL sens | HSP90 inh | PPC-1+TRAIL kill | HSP90 inh confirm | luciferase ctr
Cc1cc(C)n2c(NC3CCCCC3)c(-c3ccc(F)cc3)nc2n1 | / | / | -8 | / | / | / | /
O=C(O)c1ccc(N/N=C/c2ccc3c(c2)OCO3)cc1 | 0.4 | 61* | 31 | 82* | 4 | 94* | 88*
CCOc1cc(/C=N/Nc2cccc(C(=O)O)c2)ccc1OC(=O)c1ccccc1 | 1 | -3 | 7 | 37* | 16 | 96* | 32*
Cc1ccccc1NC(=O)N1CCCC(c2nc(-c3ccc(C(C)C)cc3)no2)C1 (stereo unspecified) | 1 | -4 | 6 | 70* | 9 | 4 | -24
O=C(NN1CCOCC1)c1ccccc1 | / | / | 12 | 2 | / | / | /
COc1ccc(C(=O)N/N=C/c2ccccn2)cc1OC | 1 | 0 | -3 | 4 | 7 | / | /
Cn1cnc(S(=O)(=O)NC2CCN(Cc3c(F)cccc3Cl)CC2)c1 | / | / | 0 | 0 | / | / | /
Cc1ccc(NC(=O)CN2C(=O)S/C(=C/c3ccc(-c4cccc(C(=O)O)c4)o3)C2=O)cc1 | 1 | -1 | 1 | 0 | 9 | / | /
O=C(COC(=O)CN1C(=O)COc2ccccc21)NCc1ccc(F)cc1 | / | / | 10 | / | / | / | /
CC(=O)N(Cc1ccc(F)cc1)C1=C(NCCc2ccccc2)C(=O)c2ccccc2C1=O | 1 | -2 | 89* | 48* | 48 | 12 | -5
Cc1cnc(-c2nc3ccccc3n2C(C)C(=O)Nc2c(C)cccc2C)cn1 (stereo unspecified) | / | / | -8 | / | / | / | /
CCN(CC)CCNC(=O)c1[nH]c2ccc(OCc3ccccc3)cc2c1C | 1 | -4 | 11 | 0 | 15 | / | /
O=C(O)c1ccc(Cn2cc(/C=C\[N+](=O)[O-])c3ccccc32)o1 | / | / | -1 | 43* | / | 4 | -5
COc1ccc(NC(=O)c2ccccn2)cc1 | 0.1 | 90* | 74* | 35* | 76* | 64* | 47*
CCCN1C=CC(=C2C(=O)c3ccccc3C2=O)C=C1 | 0 | 97* | 91* | 92* | 26 | 96* | 91*
Cc1ccc(C2=NCN(c3ccc(C(=O)O)cc3)C(=S)N2)cc1 | 1 | 2 | / | 22* | 16 | 18* | -5
COc1cccc(C2=NOC(C(=O)Nc3cccnc3Cl)C2)c1 (stereo unspecified) | 1.1 | -7 | -6 | 1 | 16 | / | /
CC(C)(C)C(=O)Nc1ccc(NC(=O)c2ccco2)nc1 | / | / | 95* | 91* | / | 89* | 84*
Cc1c(C)c2ccc(OCC(=O)Nc3ccccn3)c(C)c2oc1=O | / | / | 93* | 96* | / | 100* | 91*
O=C(O)c1c2c(nc3ccccc13)/C(=C/c1ccc(OC(F)F)cc1)CCC2 | / | / | 2 | -2 | / | / | /
O=C(NNc1ccc(Cl)nn1)c1ccc(Cl)cc1 | 1 | -3 | -4 | 3 | 12 | / | /
COc1ccc2nc(/N=C/c3cccc(OC)c3O)sc2c1 | / | / | -19 | -2 | / | / | /
O=C(COc1ccc2c(c1)OCO2)Nc1nccs1 | / | / | 53* | 37* | / | 53* | 36*
CC1Cc2cc(-c3csc(N)n3)ccc2O1 (stereo unspecified) | / | / | 42 | 5 | / | / | /
CN(C)c1ccc(/C=N/Nc2cccc(C(=O)O)c2)cc1 | / | / | 0 | 76* | / | 97* | 94*
O=C1NC[C@H](CCCCN2C[C@H](Cc3ccc(O)cc3)N(CCC3CCCCC3)C(=O)C2=O)N(CCc2ccc(O)cc2)C1=O | / | / | -5 | / | / | / | /
CCC(C)(C)C1CCc2c(sc(NC(=O)c3ccccc3C(=O)O)c2C#N)C1 (stereo unspecified) | / | / | 13 | 5 | 8 | / | /
CC(C)(CO)NC(=O)CC1C(=O)NCCN1CC(c1ccccc1)c1ccccc1 (stereo unspecified) | 1.1 | -6 | -9 | -3 | 3 | / | /
